# Measurements from ChEMBL document CHEMBL1255220, “Synthesis and antitumor effect in vitro and in vivo of substituted 1,3-dihydroindole-2-ones” (J Med Chem, 2010).
# Activity calls are given as the source filed them. The rule behind the calls is not given here.
# Experiments:
# [1] = system: PC-3; assay: Cytotoxicity against human PC3 cells after 72 hrs by WST-1 assay; format: functional, cell-based
# Procedure, shortened: (§1)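 Cells seeded at 3×10³/well; next day serially diluted compound added in triplicate; 72 h at 37 °C, 5% CO₂. Viable cells measured with WST-1 reagent (1 h), absorbance 450 nm minus 690 nm reference. IC50 is mean ± SD of at least two experiments run in triplicate. MCF-7 grown in DMEM, PC3 in RPMI, each with 10% serum.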
# [2] = system: MCF7; assay: Cytotoxicity against human MCF7 cells after 72 hrs by WST-1 assay; format: functional, cell-based; procedure, shortened: as §1
# [3] = Toxicity in iv dosed rat assessed as maximum tolerated dose; conditions: in vivo
# [4] = AUC in mouse at 5 mg/kg, iv; format: ADME, organism-based; set-up: dose 5 mg/kg, route intravenous; conditions: plasma
# Procedure, shortened: (§2)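 Compound given as single iv dose to mice or rats. Plasma samples prepared by protein precipitation with acetonitrile containing 1 μg/mL internal standard (3:1 v/v). Analysed by UPLC-MS/MS on a C18 reversed-phase column at 40 °C with an acetonitrile–0.05% formic acid gradient. Half-life and AUC (h ng/mL) derived from the plasma levels.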
# [5] = Therapeutic index, ratio of MTD in rat to ED50 for antitumor activity against human PC3 cells xenografted in rat; format: cell-based, PC-3; conditions: in vivo, read-out: TI
# Procedure, shortened: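 PC3 human prostate cancer cells (1e7, grown in RPMI + 10% FBS, suspended in PBS + Matrigel) were implanted sc in female nude rats (NIHRNU-M) or nude mice (NMRI/nude), with iv dosing 3×/week. Rat MTD came from a single iv dose. Effective rat doses were estimated from mouse xenografts using a mouse-to-rat conversion factor of 0.5. Index = rat toxic dose / rat effective dose.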
# [6] = system: PC-3; assay: Antitumor activity against human PC3 cells xenografted in sc dosed NMRI mouse assessed as tumor regression dose; format: functional
# Procedure, shortened: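 1e7 PC3 cells (grown in RPMI + 10% FBS) in PBS/Matrigel 1:1 injected sc into female NMRI nude mice or female NIH-RNU nude rats. Compound dosed iv three times per week. Tumour regression dose recorded. Rat effective doses were estimated from mouse xenografts using a 0.5 mouse-to-rat conversion factor.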
# [7] = system: MDA-MB-468; assay: Cytotoxicity against human MDA-MB-468 cells; format: functional, cell-based
# [8] = Half life in mouse at 5 mg/kg, iv; format: ADME, organism-based; set-up: dose 5 mg/kg, route intravenous; conditions: in vivo; procedure, shortened: as §2
# [9] = system: MDA-MB-231; assay: Cytotoxicity against human MDA-MB-231 cells; format: functional, cell-based
# [10] = system: PC-3; assay: Antitumor activity against human PC3 cells xenografted in sc dosed rat assessed as tumor regression dose; format: functional
# [11] = target: Eukaryotic translation initiation factor 2 subunit 1 (Homo sapiens) (UniProt P05198); assay: Inhibition of eIF2alpha autophosphorylation in human A2780 cells; format: cell-based
# Sequence of Eukaryotic translation initiation factor 2 subunit 1 (Homo sapiens) (P05198 whole entry): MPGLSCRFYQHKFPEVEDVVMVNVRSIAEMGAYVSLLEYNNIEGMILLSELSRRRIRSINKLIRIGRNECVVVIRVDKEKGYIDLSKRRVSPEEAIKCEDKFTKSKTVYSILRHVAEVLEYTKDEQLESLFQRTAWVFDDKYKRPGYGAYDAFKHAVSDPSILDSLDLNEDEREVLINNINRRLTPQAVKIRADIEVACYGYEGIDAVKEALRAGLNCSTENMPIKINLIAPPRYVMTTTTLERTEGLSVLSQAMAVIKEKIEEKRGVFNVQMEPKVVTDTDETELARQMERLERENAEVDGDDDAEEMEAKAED
# Procedure, shortened: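 MCF-7 (DMEM) and A2780 (RPMI 1640) cells, together with sublines made resistant by culture in rising concentrations of the parent oxindole, were treated with compound for 4 and 24 h respectively. Lysates (20 μg protein) separated by SDS-PAGE and blotted onto nitrocellulose. Phospho-eIF2α read by western blot: milk block, primary antibody overnight at 4 °C, HRP secondary antibody.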
# [12] = target: Eukaryotic translation initiation factor 2 subunit 1 (Homo sapiens) (UniProt P05198); assay: Induction of eIF2alpha phosphorylation in human MCF7 cells
# [13] = Half life in rat at 10 mg/kg, iv; format: ADME, organism-based; set-up: dose 10 mg/kg, route intravenous; conditions: in vivo; procedure, shortened: as §2
# [14] = AUC in rat at 10 mg/kg, iv; format: ADME, organism-based; set-up: dose 10 mg/kg, route intravenous; conditions: plasma; procedure, shortened: as §2
# [15] = AUC in rat at 2.5 mg/kg, iv; format: ADME, organism-based; set-up: dose 2.5 mg/kg, route intravenous; conditions: plasma; procedure, shortened: as §2
# [16] = Half life in rat at 2.5 mg/kg, iv; format: ADME, organism-based; set-up: dose 2.5 mg/kg, route intravenous; conditions: in vivo; procedure, shortened: as §2
# [17] = AUC in rat at 5 mg/kg, iv; format: ADME, organism-based; set-up: dose 5 mg/kg, route intravenous; conditions: plasma; procedure, shortened: as §2
# [18] = Half life in rat at 5 mg/kg, iv; format: ADME, organism-based; set-up: dose 5 mg/kg, route intravenous; conditions: in vivo; procedure, shortened: as §2
# [19] = system: MCF7; assay: Cytotoxicity against human MCF7 cells after 72 hrs at 0.5 uM by WST-1 assay; format: functional; conditions: MCF7, 72 h
Compound,"IC50 ([1]; Homo sapiens, PC-3, 72 h) [nM]","IC50 ([2]; Homo sapiens, MCF7, 72 h) [nM]",other results
COc1ccc2c(c1C)NC(=O)[C@]2(c1ccc(O)cc1)C1CCCCCC1,2,0.48,
COc1ccc2c(c1C)NC(=O)[C@@]2(c1ccc(O)cc1)C1CCCCCC1,> 1000,> 1000,
O=C1Nc2c(ccc(F)c2F)C1(c1ccc(O)cc1)c1ccc(O)cc1,699,20,MTD [3]: 1 mg/kg; AUC [4]: 6770 ng·h/mL; selectivity ratio [5]: 0.4; Activity [6]: 5 mg/kg; IC50 [7]: 20 nM; half-life [8]: 1.7 h; IC50 [9]: > 3000 nM
O=C1Nc2c(C(F)(F)F)cccc2C1(c1ccc(O)cc1)C1CCCCCC1 (racemic),91,9.7,MTD [3]: 40 mg/kg; selectivity ratio [5]: 4; Activity [6]: 20 mg/kg; Activity [10]: >20 mg/kg
O=C1Nc2c(C(F)(F)F)cccc2C1(c1ccc(O)cc1)n1ccnc1 (racemic),> 1000,> 1000,inhibition [11]: inactive; induction [12]: inactive
Cc1cc(C)c2c(c1)C(c1ccc(O)cc1)(c1ccc(F)cc1)C(=O)N2 (racemic),209,40,
Cc1cc(C)c2c(c1)C(c1ccc(O)cc1)(C1CCCCCC1)C(=O)N2 (racemic),> 1000,> 1000,
Cc1cc(F)cc2c1NC(=O)C2(c1ccc(O)cc1)C1CCCCCC1 (racemic),> 1000,> 1000,
Cc1ccc2c(c1C)NC(=O)C2(c1ccc(O)cc1)C1CCCCCC1 (racemic),> 1000,19,
Cc1c(F)ccc2c1NC(=O)C2(c1ccc(O)cc1)C1CCCCCC1 (racemic),30,20,
Cc1c(Cl)ccc2c1NC(=O)C2(c1ccc(O)cc1)C1CCCCCC1 (racemic),150,51,
Cc1ccc2c(c1Cl)NC(=O)C2(c1ccc(O)cc1)C1CCCCCC1 (racemic),17,2.8,
COc1ccc2c(c1C)NC(=O)C2(c1ccc(O)cc1)c1ccc(F)cc1 (racemic),9,6.3,half-life [13]: 1.5 h; MTD [3]: 15 mg/kg; selectivity ratio [5]: 3; Activity [6]: 10 mg/kg; AUC [14]: 3950 ng·h/mL; Activity [10]: <10 mg/kg
COc1ccc2c(c1C)NC(=O)C2(c1ccc(O)cc1)C1CCCC1 (racemic),111,1,
COc1ccc2c(c1C)NC(=O)C2(c1ccc(O)cc1)C1CCCCC1 (racemic),28,14,
O=C1Nc2c(ccc(F)c2F)C1(c1ccccc1)c1ccc(O)cc1 (racemic),8.9,7.1,
O=C1Nc2c(ccc(F)c2F)C1(c1ccc(O)cc1)c1ccc(F)cc1 (racemic),8.6,2.6,MTD [3]: 2.5 mg/kg; AUC [4]: 1910 ng·h/mL; AUC [15]: 2530 ng·h/mL; selectivity ratio [5]: 2; Activity [6]: 2.5 mg/kg; half-life [8]: 2.1 h; half-life [16]: 0.8 h; Activity [10]: <2.5 mg/kg
COc1ccc2c(c1C)NC(=O)C2(c1ccc(O)cc1)C1CCCCCC1 (racemic),12,4.7,half-life [13]: 1.5 h; MTD [3]: 70 mg/kg; inhibition [11]: inactive; selectivity ratio [5]: 7; Activity [6]: 20 mg/kg; AUC [14]: 5760 ng·h/mL; induction [12]: inactive; Activity [10]: 10 mg/kg
COc1ccc(C2(c3ccc(O)cc3)C(=O)Nc3c2ccc(F)c3F)cc1 (racemic),,,IC50 ([1]; pc-3): 2.2 nM; IC50 ([2]; mcf7): 6.3 nM
Cc1ccc(C2(c3ccc(O)cc3)C(=O)Nc3c2ccc(F)c3F)cc1 (racemic),0.8,1.7,
O=C1Nc2c(ccc(F)c2F)C1(c1ccc(O)cc1)C1CCCCC1 (racemic),,,AUC [17]: 1350 ng·h/mL; MTD [3]: 10 mg/kg; half-life [18]: 1.1 h; AUC [4]: 3550 ng·h/mL; IC50 ([1]; pc-3): 32 nM; selectivity ratio [5]: 2; Activity [6]: 10 mg/kg; half-life [8]: 1.6 h; IC50 ([2]; mcf7): 13 nM; Activity [10]: <10 mg/kg
CCOc1ccc(C2(c3ccc(O)cc3)C(=O)Nc3c2ccc(F)c3F)cc1 (racemic),24,11,

Compound,"IC50 ([1]; Homo sapiens, PC-3, 72 h) [nM]","IC50 ([2]; Homo sapiens, MCF7, 72 h) [nM]",other results
CCCOc1ccc(C2(c3ccc(O)cc3)C(=O)Nc3c2ccc(F)c3F)cc1 (racemic),> 1000,356,
CCCCCOc1ccc(C2(c3ccc(O)cc3)C(=O)Nc3c2ccc(F)c3F)cc1 (racemic),> 1000,> 1000,
COc1ccc(C2(c3cccc(O)c3)C(=O)Nc3c2ccc(F)c3F)cc1 (racemic),145,196,
O=C1Nc2c(ccc(F)c2F)C1(c1ccc(O)cc1)c1ccc(F)c(F)c1 (racemic),19,7.8,
O=C1Nc2c(ccc(F)c2F)C1(c1ccc(O)cc1)c1cccs1 (racemic),0.3,82,AUC [4]: 395 ng·h/mL; AUC [15]: 2630 ng·h/mL; half-life [8]: 0.4 h; half-life [16]: 0.7 h
O=C1Nc2c(ccc(F)c2F)C1(c1ccncc1)c1ccc(O)cc1 (racemic),110,37,
O=C1Nc2c(ccc(F)c2F)C1(c1ccc(O)cc1)c1cccnc1 (racemic),> 1000,63,
CCCC1(c2ccc(O)cc2)C(=O)Nc2c1ccc(F)c2F (racemic),> 1000,> 1000,
CCCCCC1(c2ccc(O)cc2)C(=O)Nc2c1ccc(F)c2F (racemic),1.1,96,
O=C1Nc2c(ccc(F)c2F)C1(c1ccc(O)cc1)C1CCCC1 (racemic),8.2,12,AUC [4]: 1850 ng·h/mL; AUC [15]: 2400 ng·h/mL; half-life [8]: 3.7 h; half-life [16]: 1.1 h
O=C1Nc2c(ccc(F)c2F)C1(c1ccc(O)cc1)C1CCCCCC1 (racemic),12,1.2,AUC [17]: 2290 ng·h/mL; MTD [3]: > 40 mg/kg; half-life [18]: 2.1 h; AUC [4]: 694 ng·h/mL; selectivity ratio [5]: 8; Activity [6]: 10 mg/kg; half-life [8]: 1.3 h
O=C1Nc2c(ccc(F)c2F)C1(c1ccc(O)cc1)C1CCCCCCC1 (racemic),> 1000,> 1000,
O=C1Nc2c(ccc(F)c2F)C1(CC1CCCCC1)c1ccc(O)cc1 (racemic),> 1000,102,
O=C1Nc2c(ccc(F)c2F)C1(Cc1ccccc1)c1ccc(O)cc1 (racemic),> 1000,> 1000,
O=C1Nc2ccccc2C1(c1ccc(O)cc1)c1ccc(F)cc1 (racemic),> 1000,28,
O=C1Nc2ccccc2C1(c1ccc(O)cc1)C1CCCCCC1 (racemic),> 1000,247,
Cc1cccc2c1NC(=O)C2(c1ccc(O)cc1)C1CCCCCC1 (racemic),> 1000,> 1000,
COc1ccc(C2(c3ccc(O)cc3)C(=O)Nc3c2ccc(F)c3F)cc1 (stereo in doubt; form 1),,,IC50 ([1]; pc-3): 2 nM; IC50 ([2]; mcf7): 2.1 nM
O=C1Nc2c(ccc(F)c2F)C1(c1ccc(O)cc1)C1CCCCC1 (stereo in doubt; form 1),,,IC50 ([1]; pc-3): 9.2 nM; IC50 ([2]; mcf7): 18 nM
COc1ccc(C2(c3ccc(O)cc3)C(=O)Nc3c2ccc(F)c3F)cc1 (stereo in doubt; form 2),,,IC50 ([1]; pc-3): > 1000 nM; IC50 ([2]; mcf7): > 1000 nM
O=C1Nc2c(ccc(F)c2F)C1(c1ccc(O)cc1)C1CCCCC1 (stereo in doubt; form 2),,,IC50 ([1]; pc-3): > 1000 nM; IC50 ([2]; mcf7): > 1000 nM
O=C1Nc2ccccc2C1(c1ccc(O)cc1)c1ccc(O)cc1 [OXYPHENISATINE],> 1000,,inhibition at 0.5 µM [19]: 73%
